Laboratory results: ChEMBL document CHEMBL1649179, “Pharmacokinetics of LB80331 and LB80317 following oral administration of LB80380, a new antiviral agent for chronic hepatitis B (CHB), in healthy adult subjects, CHB patients, and mice” (Antimicrob Agents Chemother, 2009)

How the values were obtained:
Homo sapiens [1] = test: Tmax in chronic hepatitis B virus infected patient assessed as (1-((2-amino-6-hydroxy-9H-purin-9-yl)methyl)cyclopropoxy)me at 240 mg, po qd for 4 weeks by LC-MS analysis; type: ADME, organism-based; conditions: in vivo, 672 h
Method in brief: (§1)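 Daily oral LB80380 was given to CHB patients over 4 weeks. Blood was drawn on day 1 and at steady state (weeks 2–4), predose and 0.5–24 h postdose. Plasma LB80331 (LLOQ 5 ng/ml) and LB80317 (LLOQ 10 ng/ml) were measured by LC-MS/MS after protein-precipitation extraction. Tmax was taken by noncompartmental analysis.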

Plasma [2] = test: AUC (0 to 36 hrs) in CD-1 mouse plasma assessed as (1-((2-amino-6-hydroxy-9H-purin-9-yl)methyl)cyclopropoxy)me at 30 mg/kg, po administered as single dose by LC-MS analysis; type: ADME, organism-based; design: time < 36 hr, dose 30 mg/kg, route oral; conditions: in vivo
Method in brief: (§2)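 Male CD-1 mice given a single oral dose in 100% PEG 400. Samples extracted with perchloric acid and neutralized with ammonium bicarbonate. One aliquot assayed for the free analyte; the other treated with calf intestinal phosphatase to give the total including di-/triphosphates. Analysis by LC-MS/MS.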

Liver [3] = test: AUC (0 to 36 hrs) in CD-1 mouse liver assessed as (1-((2-amino-6-hydroxy-9H-purin-9-yl)methyl)cyclopropoxy)me at 30 mg/kg, po administered as single dose by LC-MS analysis; type: ADME, organism-based; design: time < 36 hr, dose 30 mg/kg, route oral; conditions: in vivo; method in brief: as §2
Homo sapiens [4] = test: Cmax in chronic hepatitis B virus infected patient assessed as (1-((2-amino-6-hydroxy-9H-purin-9-yl)methyl)cyclopropoxy)me at 60 mg, po qd for 4 weeks by LC-MS analysis; type: ADME, organism-based; design: dose 60 mg, route oral; conditions: in vivo, 672 h
Method in brief: (§3)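 CHB patients (HBsAg/HBeAg positive), six per cohort, oral once daily for 4 weeks. Plasma sampled at steady state (weeks 2–4), predose and at 0.5, 1, 2, 3, 4, 6, 8 and 24 h postdose. Analysis by validated LC-MS/MS after protein-precipitation extraction with a stable-isotope internal standard; LLOQ 10 ng/ml for LB80317. Noncompartmental analysis gives Cmax, AUC0-24 and terminal t1/2.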

Liver [5] = test: Tmax in CD-1 mouse liver assessed as (1-((2-amino-6-hydroxy-9H-purin-9-yl)methyl)cyclopropoxy)me at 30 mg/kg, po administered as single dose by LC-MS analysis; type: ADME, organism-based; design: dose 30 mg/kg, route oral; conditions: in vivo
Method in brief: (§4)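 Male CD-1 mice received 30 mg/kg orally in 100% PEG 400. Plasma and snap-frozen liver were taken from 3 mice per time point at 1, 2, 4, 6, 10, 24 and 36 h. Samples were extracted with perchloric acid and neutralized with ammonium bicarbonate. Free LB80331/LB80317 was measured directly by LC-MS/MS; total, including di- and triphosphates, was measured after calf intestinal phosphatase treatment.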

Homo sapiens [6] = test: AUC (0 to 24 hrs) in chronic hepatitis B virus infected patient assessed as (1-((2-amino-6-hydroxy-9H-purin-9-yl)methyl)cyclopropoxy)me at 240 mg, po qd for 4 weeks by LC-MS analysis; type: ADME, organism-based, Plasma; design: time < 24 hr, dose 240 mg, route oral; conditions: in vivo; method in brief: as §3
Liver [7] = test: AUC (0 to infinity) in CD-1 mouse liver assessed as (1-((2-amino-6-hydroxy-9H-purin-9-yl)methyl)cyclopropoxy)me at 30 mg/kg, po administered as single dose by LC-MS analysis; type: ADME, organism-based; design: time infinity, dose 30 mg/kg, route oral; conditions: in vivo; method in brief: as §2
Liver [8] = test: Cmax in CD-1 mouse liver assessed as di- and triphosphates of (1-((2-amino-6-hydroxy-9H-purin-9-yl)methyl)cyclopropoxy)me at 30 mg/kg, po administered as single dose by LC-MS analysis; type: ADME, organism-based; design: dose 30 mg/kg, route oral; conditions: in vivo; method in brief: as §2
Plasma [9] = test: Tmax in CD-1 mouse plasma assessed as (1-((2-amino-6-hydroxy-9H-purin-9-yl)methyl)cyclopropoxy)me at 30 mg/kg, po administered as single dose by LC-MS analysis; type: ADME, organism-based; design: dose 30 mg/kg, route oral; conditions: in vivo; method in brief: as §4
Liver [10] = test: AUC (0 to 36 hrs) in CD-1 mouse liver assessed as di- and triphosphates of (1-((2-amino-6-hydroxy-9H-purin-9-yl)methyl)cyclopropoxy)me at 30 mg/kg, po administered as single dose by LC-MS analysis; type: ADME, organism-based; design: time < 36 hr, dose 30 mg/kg, route oral; conditions: in vivo; method in brief: as §2
Homo sapiens [11] = test: Tmax in chronic hepatitis B virus infected patient assessed as (1-((2-amino-6-hydroxy-9H-purin-9-yl)methyl)cyclopropoxy)me at 30 mg, po qd for 4 weeks by LC-MS analysis; type: ADME, organism-based; conditions: in vivo, 672 h; method in brief: as §1
Homo sapiens [12] = test: Cmax in chronic hepatitis B virus infected patient assessed as (1-((2-amino-6-hydroxy-9H-purin-9-yl)methyl)cyclopropoxy)me at 120 mg, po qd for 4 weeks by LC-MS analysis; type: ADME, organism-based; design: dose 120 mg, route oral; conditions: in vivo, 672 h; method in brief: as §3
Homo sapiens [13] = test: Half life in chronic hepatitis B virus infected patient assessed as (1-((2-amino-6-hydroxy-9H-purin-9-yl)methyl)cyclopropoxy)me at 60 mg, po qd for 4 weeks by LC-MS analysis; type: ADME, organism-based; conditions: in vivo, 672 h; method in brief: as §3
Liver [14] = test: Half life in CD-1 mouse liver assessed as (1-((2-amino-6-hydroxy-9H-purin-9-yl)methyl)cyclopropoxy)me at 30 mg/kg, po administered as single dose by LC-MS analysis; type: ADME, organism-based; design: dose 30 mg/kg, route oral; conditions: in vivo; method in brief: as §2
Homo sapiens [15] = test: Half life in chronic hepatitis B virus infected patient assessed as (1-((2-amino-6-hydroxy-9H-purin-9-yl)methyl)cyclopropoxy)me at 30 mg, po qd for 4 weeks by LC-MS analysis; type: ADME, organism-based; conditions: in vivo, 672 h; method in brief: as §3
Homo sapiens [16] = test: Half life in chronic hepatitis B virus infected patient assessed as (1-((2-amino-6-hydroxy-9H-purin-9-yl)methyl)cyclopropoxy)me at 240 mg, po qd for 4 weeks by LC-MS analysis; type: ADME, organism-based; conditions: in vivo, 672 h; method in brief: as §3
Liver [17] = test: Cmax in CD-1 mouse liver assessed as (1-((2-amino-6-hydroxy-9H-purin-9-yl)methyl)cyclopropoxy)me at 30 mg/kg, po administered as single dose by LC-MS analysis; type: ADME, organism-based; design: dose 30 mg/kg, route oral; conditions: in vivo; method in brief: as §2
Homo sapiens [18] = test: AUC (0 to 24 hrs) in chronic hepatitis B virus infected patient assessed as (1-((2-amino-6-hydroxy-9H-purin-9-yl)methyl)cyclopropoxy)me at 30 mg, po qd for 4 weeks by LC-MS analysis; type: ADME, organism-based, Plasma; design: time < 24 hr, dose 30 mg, route oral; conditions: in vivo; method in brief: as §3
Liver [19] = test: AUC (0 to infinity) in CD-1 mouse liver assessed as di- and triphosphates of (1-((2-amino-6-hydroxy-9H-purin-9-yl)methyl)cyclopropoxy)me at 30 mg/kg, po administered as single dose by LC-MS analysis; type: ADME, organism-based; design: time infinity, dose 30 mg/kg, route oral; conditions: in vivo; method in brief: as §2
Homo sapiens [20] = test: Tmax in chronic hepatitis B virus infected patient assessed as (1-((2-amino-6-hydroxy-9H-purin-9-yl)methyl)cyclopropoxy)me at 60 mg, po qd for 4 weeks by LC-MS analysis; type: ADME, organism-based; conditions: in vivo, 672 h; method in brief: as §1
Homo sapiens [21] = test: Cmax in chronic hepatitis B virus infected patient assessed as (1-((2-amino-6-hydroxy-9H-purin-9-yl)methyl)cyclopropoxy)me at 240 mg, po qd for 4 weeks by LC-MS analysis; type: ADME, organism-based; design: dose 240 mg, route oral; conditions: in vivo, 672 h; method in brief: as §3
Plasma [22] = test: Half life in CD-1 mouse plasma assessed as (1-((2-amino-6-hydroxy-9H-purin-9-yl)methyl)cyclopropoxy)me at 30 mg/kg, po administered as single dose by LC-MS analysis; type: ADME, organism-based; design: dose 30 mg/kg, route oral; conditions: in vivo; method in brief: as §2
Liver [23] = test: Tmax in CD-1 mouse liver assessed as di- and triphosphates of (1-((2-amino-6-hydroxy-9H-purin-9-yl)methyl)cyclopropoxy)me at 30 mg/kg, po administered as single dose by LC-MS analysis; type: ADME, organism-based; design: dose 30 mg/kg, route oral; conditions: in vivo; method in brief: as §4
Homo sapiens [24] = test: Cmax in chronic hepatitis B virus infected patient assessed as (1-((2-amino-6-hydroxy-9H-purin-9-yl)methyl)cyclopropoxy)me at 30 mg, po qd for 4 weeks by LC-MS analysis; type: ADME, organism-based; design: dose 30 mg, route oral; conditions: in vivo, 672 h; method in brief: as §3
Homo sapiens [25] = test: AUC (0 to 24 hrs) in chronic hepatitis B virus infected patient assessed as (1-((2-amino-6-hydroxy-9H-purin-9-yl)methyl)cyclopropoxy)me at 120 mg, po qd for 4 weeks by LC-MS analysis; type: ADME, organism-based, Plasma; design: dose 120 mg, time < 24 hr, route oral; conditions: in vivo; method in brief: as §3
Homo sapiens [26] = test: Half life in chronic hepatitis B virus infected patient assessed as (1-((2-amino-6-hydroxy-9H-purin-9-yl)methyl)cyclopropoxy)me at 120 mg, po qd for 4 weeks by LC-MS analysis; type: ADME, organism-based; conditions: in vivo, 672 h; method in brief: as §3
Plasma [27] = test: AUC (0 to infinity) in CD-1 mouse plasma assessed as (1-((2-amino-6-hydroxy-9H-purin-9-yl)methyl)cyclopropoxy)me at 30 mg/kg, po administered as single dose by LC-MS analysis; type: ADME, organism-based; design: time infinity, dose 30 mg/kg, route oral; conditions: in vivo; method in brief: as §2
Plasma [28] = test: Cmax in CD-1 mouse plasma assessed as (1-((2-amino-6-hydroxy-9H-purin-9-yl)methyl)cyclopropoxy)me at 30 mg/kg, po administered as single dose by LC-MS analysis; type: ADME, organism-based; design: dose 30 mg/kg, route oral; conditions: in vivo; method in brief: as §2
Homo sapiens [29] = test: Tmax in chronic hepatitis B virus infected patient assessed as (1-((2-amino-6-hydroxy-9H-purin-9-yl)methyl)cyclopropoxy)me at 120 mg, po qd for 4 weeks by LC-MS analysis; type: ADME, organism-based; conditions: in vivo, 672 h; method in brief: as §1
Homo sapiens [30] = test: AUC (0 to 24 hrs) in chronic hepatitis B virus infected patient assessed as (1-((2-amino-6-hydroxy-9H-purin-9-yl)methyl)cyclopropoxy)me at 60 mg, po qd for 4 weeks by LC-MS analysis; type: ADME, organism-based, Plasma; design: time < 24 hr, dose 60 mg, route oral; conditions: in vivo; method in brief: as §3
Liver [31] = test: Half life in CD-1 mouse liver assessed as di- and triphosphates of (1-((2-amino-6-hydroxy-9H-purin-9-yl)methyl)cyclopropoxy)me at 30 mg/kg, po administered as single dose by LC-MS analysis; type: ADME, organism-based; design: dose 30 mg/kg, route oral; conditions: in vivo; method in brief: as §2

## Nc1nc(O)c2ncn(CC3(OCP(=O)(O)O)CC3)c2n1 [LB80317]
Homo sapiens [1]
  Tmax: 4.5 h
Plasma [2]
  AUC: 6 µM·h
Liver [3]
  AUC: 3069 µM·h
Homo sapiens [4]
  Cmax: 21 ng/mL
Liver [5]
  Tmax: 1 h
Homo sapiens [6]
  AUC: 1449 ng·h/mL
Liver [7]
  AUC: 3353 µM·h
Liver [8]
  Cmax: 107 µM
Plasma [9]
  Tmax: 4 h
Liver [10]
  AUC: 1883 µM·h
Homo sapiens [11]
  Tmax: 6 h
Homo sapiens [12]
  Cmax: 49 ng/mL
Homo sapiens [13]
  t1/2: 62 h
Liver [14]
  t1/2: 9.9 h
Homo sapiens [15]
  t1/2: 53 h
Homo sapiens [16]
  t1/2: 45 h
Liver [17]
  Cmax: 243 µM
Homo sapiens [18]
  AUC: 285 ng·h/mL
Liver [19]
  AUC: 2152 µM·h
Homo sapiens [20]
  Tmax: 8 h
Homo sapiens [21]
  Cmax: 75 ng/mL
Plasma [22]
  t1/2: 8.6 h
Liver [23]
  Tmax: 1 h
Homo sapiens [24]
  Cmax: 12 ng/mL
Homo sapiens [25]
  AUC: 1017 ng·h/mL
Homo sapiens [26]
  t1/2: 51 h
Plasma [27]
  AUC: 6 µM·h
Plasma [28]
  Cmax: 0.6 µM
Homo sapiens [29]
  Tmax: 3 h
Homo sapiens [30]
  AUC: 433 ng·h/mL
Liver [31]
  t1/2: 8.3 h
